Source: PubChem (several laboratories)
Sampled rows, rich in hits. Any-hit rate of the full collection: about 5.5%.
STAT3 blocker – inhibitors of IL-6 induced STAT3 signaling. U3A cells, IL-6 STAT3-luciferase reporter, luminescence; host cell line lacks STAT1. inhibition, % at 5.5 µM. 0.89% of 190,000 active;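 active = inhibition above the mean inhibition across all screened compounds plus 3 SD, cut at about 44% in these data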
STAT3 act – activators of IL-6 induced STAT3 signaling; U3A cells, IL-6 STAT3-luciferase reporter, luminescence; 100% = signal with IL-6 EC80 alone; activation (% of control), % at 5.6 µM; AID 871; 0.91% of 190,000 active;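 active = activation above the screen-wide mean of compound activation plus 3 SD, cut at about 130% in these data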
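Detection: reporter luminescence signal / Assay system: STAT1-lacking human U3A cells, STAT3 luciferase reporter / Incubation: compound pre-incubation 1 h before IL-6, then 6 h stimulation at 37 °C / Control set: IL-6-only high control / Read-out: % activation relative to IL-6 control / Probe or stimulus: Interleukin-6, 33 ng/mL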
HSV augment – HSV replication enhancement; HSV replication augmentation in cells, fold increase; maximum fold increase; 0.005% of 220,000 active; AID 1956; in the data active = maximum fold increase above about 1.5; inconclusive = no clear call, values can overlap the other calls; tested in PC3 cells
Cl transport mod – modulators of human KCC2 chloride dependent transport. B-score of Tl+ flux slope (higher = more flux/activation; lower = inhibition) at 10 µM. 2.2% of 190,000 active. Q9H2X9. AID 1456. KCC2 cells, thallium flux FluoZin-2 fluorescence;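 active = thallium flux slope and its plate-corrected score both differing from the plate sample mean at a set confidence after two filtering rounds, in either direction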;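 also: slope of fluorescence scaled to starting intensity during 10 to 20 s after thallium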
Target sequence (Q9H2X9 whole entry, looked up): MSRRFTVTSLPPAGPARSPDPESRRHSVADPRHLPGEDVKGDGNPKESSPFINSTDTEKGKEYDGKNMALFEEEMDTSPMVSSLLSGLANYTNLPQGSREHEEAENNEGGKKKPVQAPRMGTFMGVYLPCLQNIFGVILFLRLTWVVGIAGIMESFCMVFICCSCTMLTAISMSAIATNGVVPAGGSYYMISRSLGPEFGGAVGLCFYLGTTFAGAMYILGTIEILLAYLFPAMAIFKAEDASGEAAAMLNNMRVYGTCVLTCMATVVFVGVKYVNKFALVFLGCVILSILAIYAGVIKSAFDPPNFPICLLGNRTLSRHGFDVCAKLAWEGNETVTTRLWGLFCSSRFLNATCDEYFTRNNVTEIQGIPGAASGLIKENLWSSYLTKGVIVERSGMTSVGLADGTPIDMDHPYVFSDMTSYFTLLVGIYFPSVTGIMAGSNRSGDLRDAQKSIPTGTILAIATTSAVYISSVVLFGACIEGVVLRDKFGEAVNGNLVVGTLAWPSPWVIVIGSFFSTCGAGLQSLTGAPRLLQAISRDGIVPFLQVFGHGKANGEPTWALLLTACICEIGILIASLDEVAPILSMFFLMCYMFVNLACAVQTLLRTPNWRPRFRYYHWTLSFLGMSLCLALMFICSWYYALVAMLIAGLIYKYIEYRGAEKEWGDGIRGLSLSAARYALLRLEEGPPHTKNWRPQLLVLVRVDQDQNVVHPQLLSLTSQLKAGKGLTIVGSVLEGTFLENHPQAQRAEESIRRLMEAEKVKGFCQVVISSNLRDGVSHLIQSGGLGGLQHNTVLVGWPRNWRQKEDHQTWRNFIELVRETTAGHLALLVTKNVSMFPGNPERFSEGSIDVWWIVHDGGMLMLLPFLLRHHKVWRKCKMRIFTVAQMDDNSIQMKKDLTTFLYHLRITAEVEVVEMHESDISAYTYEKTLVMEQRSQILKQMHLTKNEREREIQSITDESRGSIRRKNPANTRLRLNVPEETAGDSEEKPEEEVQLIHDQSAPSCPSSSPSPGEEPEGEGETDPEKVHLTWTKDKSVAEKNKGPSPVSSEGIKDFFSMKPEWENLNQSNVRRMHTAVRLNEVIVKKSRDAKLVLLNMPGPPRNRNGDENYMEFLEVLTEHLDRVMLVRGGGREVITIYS
STAT1 inh – reduces IFN-gamma driven STAT1 reporter signal; NIH 3T3 STAT1-luciferase reporter, luminescence; inhibition, % at 5.5 µM; 0.35% of 200,000 active;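 active = inhibition above a set limit, the mean inhibition across all tested compounds plus 3 SD, cut at about 34% in these data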
STAT1 act – STAT1 signaling activation; 2.6% of 200,000 active; NIH 3T3 STAT1-luciferase reporter, IFN-gamma, luminescence; 100% = IFN-gamma alone, no compound; activation (% of control), % at 5.5 µM;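 active = activation above the screen-wide mean activation plus 3 SD, cut at about 130% in these data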
STAT1 act conf – confirmation of STAT1 signaling activators; shares compounds with STAT1 act; NIH 3T3 STAT1-luciferase reporter, IFN-gamma potentiation, luminescence; 100% = IFN-gamma EC80 alone, no compound; activation (% of control), % at 5.7 µM; 97% of 1,200 active;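 active = activation above a set limit carried over from the earlier primary STAT1 screen, cut at about 140% in these data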
NFkB act – NF-kappaB activation in STAT1 activator counter-screen. HEK293T NF-kB luciferase reporter, TNF-alpha stimulated, luminescence; 100% = TNF-alpha with vehicle only. shares compounds with STAT1 act. AID 1306. activation (% of control), % at 5.7 µM. 43% of 1,200 active;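 active = activation above the mean of solvent-only control wells plus 3 SD, set per campaign, cut at about 130% in these data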;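 also: TNF-alpha given at a submaximal dose yielding about 80% of full reporter signal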
STAT3 act STAT1c – counter-screen for STAT1 activators: human STAT3 activation. shares compounds with STAT1 act. U3A cells STAT3-luciferase reporter, IL-6, luminescence; cells lack STAT1; 100 = IL-6 alone, no compound effect. activation (% of control), % at 5.7 µM. 46% of 1,200 active. AID 1316;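 active = activation above the solvent-only control well mean plus 3 SD, set per plate batch, cut at about 110% in these data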;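 also: higher means more STAT3 reporter activation so hits are non-selective activators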
KCC2 sec1 – KCC2 (human) modulation, secondary assay; shares compounds with Cl transport mod; HEK293-KCC2, thallium flux, FluoZin2 fluorescence; active compounds read high; normalised thallium flux (F/F0 slope) at 10 µM; 15% of 3,700 active; AID 1713;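 active = thallium flux slope above the same plate's solvent-only control mean plus 3 SD; inconclusive = the two replicate wells disagree; inactive = no significant difference from solvent-only control wells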
KCC2 bumet counter – thallium flux persisting under bumetanide in KCC2 cells, counter-screen secondary assay. shares compounds with Cl transport mod. HEK293-KCC2 + bumetanide/ouabain, thallium flux FluoZin2; active compounds read high. normalized thallium flux at 10 µM. 49% of 3,700 active. AID 1714;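 active = thallium entry rate above the same plate's blocked-transporter control wells by more than 3 SD; inconclusive = the two repeat wells disagree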;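 also: raw slope of fluorescence over initial fluorescence between 10 and 20 s after thallium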
KCC2 secondary2 – confirmation of human KCC2 transport modulators | shares compounds with Cl transport mod | HEK293-KCC2, thallium flux FluoZin2 fluorescence; actives lie on both sides; F/F0 rise rate, 10–20 s post-thallium | normalized thallium flux at 10 µM | 23% of 3,700 active | AID 1715;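 active = thallium flux slope more than 3 SD above or below the plate's solvent-only control mean, mostly below; inconclusive = the two repeat wells disagreed; inactive = no significant shift from solvent-only controls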
HEK293 Tl flux – counter-screen for KCC2 modulators: effect in parental HEK293 cells; shares compounds with Cl transport mod; thallium flux FluoZin2, ouabain; baseline-ratio fluorescence slope, 10–20 s after thallium; thallium flux rate (normalised fluorescence) at 10 µM; 46% of 3,700 active; AID 1716;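 active = thallium flux rate significantly above the same plate's solvent-only control wells, beyond their mean plus 3 SD; inconclusive = the two replicate wells gave conflicting results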
KCC2 retest ouab – confirmation of human KCC2 modulators with ouabain; shares compounds with Cl transport mod; HEK293-KCC2, thallium flux FluoZin2 fluorescence; bidirectional: low = inhibitor, high = activator; raw Tl+ flux slope (below DMSO = inhibition, above = activation) at 10 µM; 48% of 3,700 active; AID 1717;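 active = thallium flux slope beyond 3 SD from same-plate DMSO control mean in most replicates, usually higher, sometimes lower; inconclusive = repeat tests gave conflicting results; inactive = no significant difference from controls in most replicates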;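 also: slope of initial-normalized fluorescence between seconds 10 and 20 after thallium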
HEK293 Tl flux2 – counter-screen for KCC2 modulators: effect in parental HEK293 cells; thallium flux slope at 10 µM; shares compounds with Cl transport mod; 33% of 3,700 active; AID 1718; thallium flux FluoZin-2 fluorescence slope;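 active = thallium flux slope above the same plate's solvent-control mean plus 3 SD in both duplicate wells; inconclusive = duplicate wells that disagreed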;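 also: run without ouabain in cells lacking the KCC2 cotransporter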
Hits are given with their value; . = inactive; ? = inconclusive; / = no result shown.

SMILES	STAT3 blocker	STAT3 act	HSV augment	Cl transport mod	STAT1 inh	STAT1 act	KCC2 sec1	KCC2 bumet counter	KCC2 secondary2	HEK293 Tl flux	KCC2 retest ouab	HEK293 Tl flux2	others
CC1=CN2C(=N)/C(=C/c3ccc(C)o3)C(=O)N=C2S1	.	.	.	8.8	.	201	.	0.028	.	0.013	.	?	STAT1 act conf=249;NFkB act=141;STAT3 act STAT1c=.
CN1C(=O)C(=C2CCCCCC2)SC1=S	.	.	.	/	.	.	/	/	/	/	/	/
CCN(CC)C(=O)c1c(NC(=O)c2ccccc2)sc(C)c1C	.	.	.	/	.	.	/	/	/	/	/	/
Cc1ccc(NC(=O)c2c(C)noc2C)cc1	.	.	.	.	.	.	/	/	/	/	/	/
O=C(O)c1ccc(Nc2nc(-c3cc4ccccc4oc3=O)cs2)cc1O	.	.	.	.	.	.	/	/	/	/	/	/
CC1(C)C(=O)OC(c2cccs2)C(C)(C)C1=O (centres undefined)	.	.	.	.	.	.	/	/	/	/	/	/
CNc1nc(-c2ccc3c(c2)CCN3C(=O)c2ccccc2F)cs1	.	.	.	-4.3	.	159	.	.	.	.	.	.	STAT1 act conf=215;NFkB act=143;STAT3 act STAT1c=.
COc1ccc(N/N=C(/C)c2cnnc(-c3ccccc3)n2)cc1	.	.	.	.	.	.	/	/	/	/	/	/
CCOC(=O)CC1C(=O)NCCN1C(=O)c1sc2ccccc2c1Cl (centres undefined)	.	.	.	.	.	.	/	/	/	/	/	/
COC(=O)CCCC1=CC2=C(c3ccccc3)C(=O)C(C)(OC(=O)C3CCCC3)C(=O)C2=CN1Cc1ccc(OC)cc1 (centres undefined)	/	/	.	-2.6	/	/	.	.	.	.	.	.
Cc1ccccc1Oc1nc2c(C)cccn2c(=O)c1/C=C(\C#N)C(=O)Nc1c(C)n(C)n(-c2ccccc2)c1=O	.	.	.	.	.	.	/	/	/	/	/	/
O=C(Nc1ccc(Oc2ccc(NC(=O)Nc3ccc([N+](=O)[O-])cc3)cc2)cc1)Nc1ccc([N+](=O)[O-])cc1	/	/	.	.	/	/	/	/	/	/	/	/
CC(C)Oc1cccc(-c2cc(C(=O)NC(=S)N(C)c3ccccc3C(=O)O)c3ccccc3n2)c1	.	.	.	4.4	.	.	?	0.02	.	0.011	?	0.014
N#CCCN(Cc1cccnc1)C(=O)Nc1cccc(Cl)c1	.	.	.	.	.	.	/	/	/	/	/	/
O=C(Cn1nc(C(F)(F)F)c2c1CCC2)N1CCN(c2ccccc2)CC1	.	.	.	/	.	.	.	.	.	.	0.016	.
CCCCCCCCC(=O)NNC(=O)c1c(O)c2ccccc2n(CC)c1=O	.	.	.	9.47	.	.	.	0.0219	.	0.0187	0.0299	0.0195
C=CCn1c(SCC(N)=O)nc2scc(-c3ccc(C)o3)c2c1=O	.	.	.	37	.	155	.	0.028	0.047	0.037	0.042	0.035	STAT1 act conf=202;NFkB act=138;STAT3 act STAT1c=129
O=C(O)c1cc([N+](=O)[O-])ccc1NCc1ccccc1	.	.	.	-5.28	.	.	.	.	0.0245	.	?	.
O=C(NC(=S)Nc1ccc2c(c1)OCCO2)c1cccc(Br)c1	.	.	.	37	.	153	.	0.042	0.043	0.046	0.034	0.028	STAT1 act conf=176;NFkB act=133;STAT3 act STAT1c=118
O=C(Nc1nccs1)c1sc2ccccc2c1Cl	.	.	.	.	.	.	/	/	/	/	/	/
Cc1sc2ncnc(SCC#N)c2c1C	.	.	.	4.5	.	.	.	0.016	.	0.0099	?	?
Cc1scc(C(=O)N/N=C/c2ccc(Cl)s2)c1C	.	.	.	39	.	151	?	0.053	0.043	0.078	0.086	0.024	STAT1 act conf=181;NFkB act=.;STAT3 act STAT1c=.
CN1C(=O)/C(=C/c2cc(C(C)(C)C)c(O)c(C(C)(C)C)c2)NC1=S	.	.	.	12	.	.	.	0.018	.	0.013	.	0.012
CC(=O)Nc1ccc(/C=N/Nc2nc3ccccc3[nH]2)cc1	.	.	.	.	.	.	/	/	/	/	/	/
CCCCCCC(=O)NNC(=O)c1c(O)c2ccccc2n(CC)c1=O	.	.	.	5.59	.	.	.	0.0168	.	0.0166	0.0248	0.0158
SMILES	STAT3 blocker	STAT3 act	HSV augment	Cl transport mod	STAT1 inh	STAT1 act	KCC2 sec1	KCC2 bumet counter	KCC2 secondary2	HEK293 Tl flux	KCC2 retest ouab	HEK293 Tl flux2	others
COc1ccc(C(=O)NNC(=O)c2ccc(S(=O)(=O)N3CCCCC3)cc2)cc1	.	.	.	.	.	.	/	/	/	/	/	/
N#Cc1c(NC(=O)c2ccccc2)sc2c1CCC2	.	.	.	/	.	169	.	.	.	.	.	.	STAT1 act conf=191;NFkB act=.;STAT3 act STAT1c=.
Cc1nc2c(-c3ccc(Cl)cc3)c(C)[nH]n2c(=O)c1Cc1ccccc1	.	.	.	4.9	.	.	.	0.013	?	0.012	?	0.012
Cc1cccc(Nc2nnc(SCC(=O)Nc3cccc(S(=O)(=O)N4CCCCC4)c3)s2)c1	.	.	.	-5.1	.	.	.	.	?	?	0.014	.
CCOc1ccc(OCc2ccc(C(=O)N/N=C(\C)c3ccccn3)cc2)cc1	.	.	.	9	.	169	.	0.024	.	0.029	0.03	?	STAT1 act conf=146;NFkB act=188;STAT3 act STAT1c=.
CCCNC(=O)CN(C)CC(=O)Nc1ccccc1C#N	.	.	.	.	.	.	/	/	/	/	/	/
c1ccc2c(c1)[nH]c1c(N3CCC4(CC3)OCCO4)ncnc12	.	.	.	/	.	.	.	.	.	.	.	.
